In ChEMBL document CHEMBL1155146, “Diphenyl furans and aza analogs: effects of structural modification on in vitro activity, DNA binding, and accumulation and distribution in trypanosomes” (Antimicrob Agents Chemother, 2007):

Legend:
[1] = Binding affinity at d(CGCGAATTCGCG) synthetic oligomer duplex assessed as increase in melting temperature
Procedure, shortened: (§1)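 UV thermal melting in MES buffer (0.01 M MES, 0.1 M NaCl, 0.001 M EDTA, pH 6.2), heated at 0.5°C/min. Oligomer duplex at 1 x 10^-6 M duplex with 1:1 compound:duplex. Poly(dA)·poly(dT) at 5 x 10^-5 M base pairs with 0.6 compound:bp. Tm taken from the first-derivative maximum of absorbance vs temperature. ΔTm = Tm(complex) − Tm(DNA).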

[2] = tested on: Trypanosoma brucei brucei; test: Antitrypanosomal activity against Trypanosoma brucei brucei S427 after 72 hrs; type: functional, organism-based; conditions: S427, 72 h
[3] = tested on: Trypanosoma brucei rhodesiense; test: Antitrypanosomal activity against Trypanosoma brucei rhodesiense STIB900 after 72 hrs; type: functional, organism-based; conditions: STIB900, 72 h
[4] = Binding affinity to poly(dA).poly(dT) assessed as increase in melting temperature; procedure, shortened: as §1
[5] = tested on: Trypanosoma brucei brucei; test: Drug level in Trypanosoma brucei brucei S427 at 7.5 uM after 24 hrs; type: ADME, organism-based
[6] = tested on: Trypanosoma brucei brucei; test: Drug level in Trypanosoma brucei brucei S427 at 7.5 uM after 8 hrs; type: ADME, organism-based
Procedure, shortened: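 About 10^6 trypanosomes incubated with 7.5 µM diamidine for 1 to 8 h. Intracellular concentration measured by HPLC (fluorescence detection at excitation/emission maxima, formate buffer/acetonitrile gradient, reversed-phase column) or LC/MS. Reported as mean ± standard error.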

N=C(N)c1ccc(-c2ccc(-c3ccc(C(=N)N)cc3F)o2)c(F)c1 showed a ΔTm [1] of 8.2 °C, an IC50 [2] of 14.8 nM and an IC50 [3] of 8 nM. The ΔTm [4] was 15.2 °C.
N=C(N)c1ccc(-c2ccc(-c3ccc(C(=N)N)cn3)o2)cc1 showed a ΔTm [1] of 11.2 °C, an IC50 [2] of 3.4 nM and a Drug uptake [5] of 3 mM. It also gave a Drug uptake [6] of 1 mM and a ΔTm [4] of 20 °C.
Compound c1cc(-c2ccc(-c3ccc(C4=NCCN4)cc3)o2)ccc1C1=NCCN1 has a ΔTm [1] of 11 °C, an IC50 [2] of 251 nM and an IC50 [3] of 245 nM. The ΔTm [4] was 19.3 °C.
With Cc1cc(C(=N)N)ccc1-c1ccc(-c2ccc(C(=N)N)cn2)o1 the ΔTm [1] was 10.6 °C, the IC50 [2] was 10 nM and the IC50 [3] was 9.7 nM. It also gave a ΔTm [4] of 16.7 °C.
N=C(N)c1ccc(-c2ccc(-c3ccc(C(=N)N)cc3)o2)cc1 [FURAMIDINE] showed a ΔTm [1] of 8.9 °C, an IC50 [2] of 7 nM and a Drug uptake [5] of 12 mM. The Drug uptake [6] was 4.5 mM and the ΔTm [4] was 26.2 °C.
For N=C(N)c1ccc(-c2ccc(-c3ccc(C(=N)N)cc3O)o2)nc1, the ΔTm [1] was 10.4 °C, the IC50 [2] was 32 nM and the IC50 [3] was 32 nM. The ΔTm [4] was 16.4 °C.
Compound N=C(N)c1ccc(Cc2ccc(-c3ccc(C(=N)N)cn3)o2)cc1 has a ΔTm [1] of 0.4 °C, an IC50 [2] of 314 nM and an IC50 [3] of 147 nM. It also gave a ΔTm [4] of 3.1 °C.
In the case of N=C(N)c1ccc(-c2ccc(-c3ccc(C(=N)N)cn3)o2)nc1, the ΔTm [1] is reported as 8.4 °C, the IC50 [2] is reported as 13 nM and the IC50 [3] is reported as 19 nM. It also gave a ΔTm [4] of 16 °C.
For c1cc(-c2ccc(-c3ccc(C4=NCCCN4)cc3)o2)ccc1C1=NCCCN1, the ΔTm [1] was 15.1 °C, the IC50 [2] was 260 nM and the IC50 [3] was 33 nM. It also gave a ΔTm [4] of 27 °C.
N=C(N)c1ccc(-c2ccc(-c3ccc(C(=N)N)nc3)o2)cc1 showed a ΔTm [1] of 10.4 °C, an IC50 [2] of 3.3 nM and an IC50 [3] of 2.1 nM. The Drug uptake [6] was 9.3 mM and the ΔTm [4] was 23.3 °C.
Compound N=C(NC1CCCCC1)c1ccc(-c2ccc(-c3ccc(C(=N)NC4CCCCC4)cc3)o2)cc1 has a ΔTm [1] of 16.8 °C, an IC50 [2] of 121 nM and an IC50 [3] of 68 nM. It also gave a Drug uptake [6] of 30 mM and a ΔTm [4] of 27 °C.
In the case of N=C(NC1CCCC1)c1ccc(-c2ccc(-c3ccc(C(=N)NC4CCCC4)cc3)o2)cc1, the ΔTm [1] is reported as 16 °C, the IC50 [2] is reported as 100 nM and the IC50 [3] is reported as 60 nM. The Drug uptake [6] was 30 mM and the ΔTm [4] was 27 °C.
For N=C(N)c1ccc(-c2coc(-c3ccc(C(=N)N)cc3)c2)cc1, the ΔTm [1] was 10.4 °C, the IC50 [2] was 2.1 nM and the IC50 [3] was 1.7 nM. It also gave a Drug uptake [6] of 30 mM and a ΔTm [4] of 17.1 °C.
